Test results reported in PMC4636097 (Drug Design, Development and Therapy, 2015).

Experiments:
HLMs [1] = assay: Identification of OMT metabolite in HLMs; format: in vitro ADME, human; conditions: HLMs and NADPH, 37°C, 1.5 hours; metabolite identified as MT
How it was run: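 Test compound at 50, 100 or 200 μM with pooled human liver microsomes (0.1 mg/mL) in 50 mM KPI pH 7.4 and a glucose-6-phosphate/MgCl2/G6P dehydrogenase system, started with NADP. Controls lacked NADP. Run at 37°C for 1.5 h with shaking, then CH2Cl2 extraction. UPLC and Q-TOF MS (positive ESI); metabolite assigned by chromatographic behaviour and MS fragmentation. Triplicate.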

HLMs [2] = assay: Effects of different oxygen contents on the metabolism of OMT in HLMs; format: in vitro ADME, human; conditions: OMT 50 μM, enzyme inactivated in boiled water for 2 h, ventilation for 30 s
[3] = test system: pooled HIMs (human intestinal microsomes); assay: Kinetics of OMT metabolism; format: in vitro ADME; conditions: pooled HIM, formation of MT, biphasic metabolism equation
[4] = test system: other cDNA-expressed CYP enzymes (CYP1A1, CYP1A2, CYP1B1, CYP2A6, CYP2B6, CYP2C8, CYP2C19, CYP2D6, CYP2E1, CYP3A5); assay: Metabolism of OMT in recombinant human CYP enzymes: other isoforms; format: in vitro ADME; conditions: OMT 50 μM, 0.08 mg/mL enzyme, NADPH-regenerating system, 37°C, 1.5 hours
[5] = test system: pooled HLMs (human liver microsomes); assay: Kinetics of OMT metabolism; format: in vitro ADME; conditions: pooled HLM, formation of MT, biphasic metabolism equation
[6] = oral administration; cited from earlier work
[7] = target: cDNA-expressed human CYP3A4 (Homo sapiens, UniProt P08684); assay: Metabolism of OMT in recombinant human CYP enzymes: CYP3A4; format: in vitro ADME; conditions: OMT 50 μM, 0.08 mg/mL enzyme, NADPH-regenerating system, 37°C, 1.5 hours
cDNA-expressed human CYP3A4, sequence (P08684 whole entry): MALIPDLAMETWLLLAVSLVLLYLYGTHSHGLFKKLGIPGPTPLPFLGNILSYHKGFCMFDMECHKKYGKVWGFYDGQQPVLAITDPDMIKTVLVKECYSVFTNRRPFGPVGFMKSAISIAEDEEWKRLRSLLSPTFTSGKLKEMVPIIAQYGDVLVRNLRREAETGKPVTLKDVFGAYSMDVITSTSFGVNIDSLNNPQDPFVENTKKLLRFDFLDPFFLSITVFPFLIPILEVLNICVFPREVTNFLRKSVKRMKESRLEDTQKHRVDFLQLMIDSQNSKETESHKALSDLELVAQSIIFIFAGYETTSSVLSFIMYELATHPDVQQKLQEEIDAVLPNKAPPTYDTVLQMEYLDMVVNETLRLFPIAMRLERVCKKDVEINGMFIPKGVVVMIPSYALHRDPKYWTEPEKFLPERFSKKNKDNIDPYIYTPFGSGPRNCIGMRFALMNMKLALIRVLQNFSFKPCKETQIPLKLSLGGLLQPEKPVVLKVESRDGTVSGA

- metabolites found in HLMs (HLMs [1]): only one metabolite was found in HLMs
- metabolites in the inactivated enzyme test (HLMs [2]): no metabolites were observed
Compound: O=C1CCC[C@@H]2[C@H]3CCC[N+]4([O-])CCC[C@@H](CN12)[C@@H]34 (stereo partly shown) [OMT, Oxymatrine]
- Vmax [3]: 0.46 ± 0.05 nmol/min/mg
- formation of MT by other cDNA-expressed CYP enzymes [4]: only a small amount of MT could be detected
- Vmax [5]: 1.49 ± 0.24 nmol/min/mg
- oral absolute bioavailability [6]: 6.79%
- formation of MT by CYP3A4 [7]: contributed greatly to the formation of MT
